One series relates to PNT2 cells. The experiment in a line: Cell viability assay. It is filed as cell-based, human. The settings on record: 5 days, WST-8 (CCK-8). In outline:
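PNT2 cells were grown at 37 °C in 5% CO2 and treated with serial dilutions of the test compound. The general protocol gives a treatment span of 5–8 days. Viability was measured by CCK-8 (WST-8) absorbance at 450 nm, with 690 nm as reference. IC50 was calculated by curve fitting.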

For the next series, the target named is T1, PRMT7 (Homo sapiens, UniProt Q9NVM4).
T1 sequence (Q9NVM4 1-692): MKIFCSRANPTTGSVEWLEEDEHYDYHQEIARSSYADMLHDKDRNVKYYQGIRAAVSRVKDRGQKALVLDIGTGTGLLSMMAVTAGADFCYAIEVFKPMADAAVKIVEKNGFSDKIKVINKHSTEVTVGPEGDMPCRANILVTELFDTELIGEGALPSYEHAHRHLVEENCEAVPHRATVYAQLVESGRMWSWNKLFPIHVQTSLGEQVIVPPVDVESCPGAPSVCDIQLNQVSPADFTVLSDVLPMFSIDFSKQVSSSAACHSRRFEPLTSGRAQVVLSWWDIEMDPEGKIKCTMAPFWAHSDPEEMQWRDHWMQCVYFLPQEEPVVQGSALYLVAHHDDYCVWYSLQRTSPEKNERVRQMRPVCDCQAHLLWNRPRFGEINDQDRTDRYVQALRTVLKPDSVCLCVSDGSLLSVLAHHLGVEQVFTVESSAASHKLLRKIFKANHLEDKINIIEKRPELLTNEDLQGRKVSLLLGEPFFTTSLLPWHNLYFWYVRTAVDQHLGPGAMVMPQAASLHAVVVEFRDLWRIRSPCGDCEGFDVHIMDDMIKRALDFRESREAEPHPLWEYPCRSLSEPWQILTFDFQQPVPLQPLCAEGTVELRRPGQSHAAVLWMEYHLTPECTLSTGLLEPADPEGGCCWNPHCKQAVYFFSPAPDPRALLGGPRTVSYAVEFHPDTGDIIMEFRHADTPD
Description: Western blot of PRMT7 protein level in 22Rv1 cells. It counts as cell-based. To be noted: indicated concentration, 24 h, WB. In outline:
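22Rv1 cells were treated with the test compound at the indicated concentrations for 24 h. Cells were lysed in RIPA containing protease inhibitor cocktail, and protein was resolved by SDS-PAGE and transferred to PVDF. Primary antibody was applied overnight at 4 °C, with β-actin as loading control. Blots are representative of two independent experiments.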

For a further series, the target named is T2, SET7/9 (Homo sapiens, UniProt Q8WTS6).
T2 sequence (Q8WTS6 1-366): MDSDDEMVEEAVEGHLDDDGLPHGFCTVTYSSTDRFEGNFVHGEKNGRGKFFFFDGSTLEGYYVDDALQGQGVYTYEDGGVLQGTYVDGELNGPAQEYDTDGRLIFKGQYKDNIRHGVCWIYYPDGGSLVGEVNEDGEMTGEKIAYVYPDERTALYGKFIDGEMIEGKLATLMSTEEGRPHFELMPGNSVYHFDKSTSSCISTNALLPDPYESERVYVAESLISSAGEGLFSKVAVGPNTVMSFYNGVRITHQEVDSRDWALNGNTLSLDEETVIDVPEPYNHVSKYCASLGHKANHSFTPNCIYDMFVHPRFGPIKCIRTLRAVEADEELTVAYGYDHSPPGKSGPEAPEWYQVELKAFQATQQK
Description: Radioactive methyltransferase assay, SET7/9. It counts as biochemical. The settings on record: 10 μM compound. In outline: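 The selectivity screen covered 21 protein methyltransferases in radioisotope-based MT HotSpot methyltransferase assays run by a contract laboratory. Test compound was at 10 μM. Each assay was run in duplicate and reported as mean ± SD of the two replicates.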

The target of another series is T3, G9a (Homo sapiens, UniProt Q96KQ7).
T3 sequence (Q96KQ7 1-1210): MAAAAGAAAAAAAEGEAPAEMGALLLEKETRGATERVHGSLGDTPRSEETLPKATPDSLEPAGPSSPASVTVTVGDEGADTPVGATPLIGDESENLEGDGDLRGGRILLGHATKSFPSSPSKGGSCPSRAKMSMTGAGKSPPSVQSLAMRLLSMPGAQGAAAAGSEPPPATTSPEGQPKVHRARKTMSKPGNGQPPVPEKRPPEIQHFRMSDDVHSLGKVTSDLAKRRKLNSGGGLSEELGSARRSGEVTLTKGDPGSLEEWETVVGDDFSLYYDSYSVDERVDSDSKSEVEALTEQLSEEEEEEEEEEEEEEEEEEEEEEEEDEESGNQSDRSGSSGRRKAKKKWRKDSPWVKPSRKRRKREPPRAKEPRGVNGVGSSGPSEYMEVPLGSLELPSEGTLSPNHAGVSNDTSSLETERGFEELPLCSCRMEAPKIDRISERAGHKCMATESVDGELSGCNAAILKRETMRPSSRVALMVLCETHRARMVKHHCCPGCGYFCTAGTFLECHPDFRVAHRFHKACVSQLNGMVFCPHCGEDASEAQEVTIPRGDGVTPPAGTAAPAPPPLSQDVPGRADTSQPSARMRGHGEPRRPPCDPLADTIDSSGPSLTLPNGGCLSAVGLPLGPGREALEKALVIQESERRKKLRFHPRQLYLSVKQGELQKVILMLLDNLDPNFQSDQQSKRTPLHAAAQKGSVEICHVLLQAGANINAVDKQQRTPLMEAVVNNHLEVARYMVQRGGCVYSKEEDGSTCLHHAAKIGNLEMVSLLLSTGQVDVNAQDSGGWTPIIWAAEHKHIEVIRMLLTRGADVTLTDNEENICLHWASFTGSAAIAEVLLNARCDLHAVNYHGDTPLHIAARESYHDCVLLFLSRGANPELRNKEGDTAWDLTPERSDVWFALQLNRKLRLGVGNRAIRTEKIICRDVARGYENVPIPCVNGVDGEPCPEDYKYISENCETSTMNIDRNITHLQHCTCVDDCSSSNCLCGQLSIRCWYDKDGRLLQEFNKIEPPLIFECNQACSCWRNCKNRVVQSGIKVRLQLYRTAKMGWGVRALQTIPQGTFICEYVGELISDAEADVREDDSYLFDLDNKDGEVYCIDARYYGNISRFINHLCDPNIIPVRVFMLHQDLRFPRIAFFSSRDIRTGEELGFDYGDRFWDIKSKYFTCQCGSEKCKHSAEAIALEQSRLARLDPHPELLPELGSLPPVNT
The experiment in a line: Western blot of G9a protein levels in cancer cells. It counts as cell-based. In outline: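 Cells (22Rv1, K562, H1299) were treated for 24 h at the indicated concentrations; 22Rv1 time courses were run at 3 μM. Cells were lysed in RIPA with protease inhibitors, and 10–30 μg of protein was resolved by SDS-PAGE and transferred to PVDF. Blots were probed overnight at 4 °C, with vinculin/β-actin as loading controls. Band intensity was normalised to DMSO, with n = 2 independent experiments (mean ± SD).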

As for `COc1cc2c(NC3CCN(CCCC(=O)NCCCCCCCCCCCC(=O)N[C@H](C(=O)N4C[C@H](O)C[C@H]4C(=O)NCc4ccc(-c5scnc5C)cc4)C(C)(C)C)CC3)nc(N3CCC(F)(F)CC3)nc2cc1OCCCN1CCCC1` [Compound 10, (2S,4R)-1-((S)-2-(12-(4-(4-((2-(4,4-difluoropiperidin-1-yl)-6-methoxy-7-(3-(pyrrolidin-1-yl)propoxy)quinazolin-4-yl)amino)piperidin-1-yl)butanamido)dodecanamido)-3,3-dimethylbutanoyl)-4-hydroxy-N-(4-(4-methylthiazol-5-yl)benzyl)pyrrolidine-2-carboxamide], the “cell viability of normal prostate cells” value in the series on PNT2 cells was “does not affect the cell viability”. Also, the PRMT7 degradation result on PRMT7 is on record as “cannot induce the degradation”. Besides, the “inhibition of SET7/9” value at SET7/9 is given as “moderately inhibited”. Further, at G9a (22Rv1 cells, 1 μM, 24 h, WB (Figure 3A)), the “G9a degradation, in words” value is on record as “potently induced degradation”. Further, on G9a (22Rv1 cells, 3 μM), the “duration of G9a degradation effect” value is “up to 48 h”, the “time at which G9a degradation was first observed” value worked out at 4 h and the “time to complete G9a degradation” value was “around 24 h”. The “G9a degradation, in words” value at G9a (H1299 cells, 3 μM, 24 h, WB) was “degraded”. Moreover, on G9a (K562 cells, 3 μM, 24 h, WB), the “G9a degradation, in words” value is “induced G9a and GLP degradation”. The DC50 at G9a (read-out: half-maximal degradation concentration (DC50) for G9a, 22Rv1 cells, 24 h, WB) was 274 ± 2 nM.

The values are drawn from PMC10925177 (bioRxiv, 2024).
